Reference: ChEMBL document CHEMBL1138750, “Design, synthesis, and biological evaluation of 1,2,3,7-tetrahydro-6h-purin-6-one and 3,7-dihydro-1h-purine-2,6-dione derivatives as corticotropin-releasing factor(1) receptor antagonists” (J Med Chem, 2004)

molecular target: T1, Corticotropin-releasing factor receptor 1 (Rattus norvegicus, UniProt P35353); assay: Inhibition of [125I]- Ovine CRF binding to rat frontal cortex corticotropin releasing factor 1 receptor; format: tissue-based; conditions: not given
T1 sequence (P35353 whole entry): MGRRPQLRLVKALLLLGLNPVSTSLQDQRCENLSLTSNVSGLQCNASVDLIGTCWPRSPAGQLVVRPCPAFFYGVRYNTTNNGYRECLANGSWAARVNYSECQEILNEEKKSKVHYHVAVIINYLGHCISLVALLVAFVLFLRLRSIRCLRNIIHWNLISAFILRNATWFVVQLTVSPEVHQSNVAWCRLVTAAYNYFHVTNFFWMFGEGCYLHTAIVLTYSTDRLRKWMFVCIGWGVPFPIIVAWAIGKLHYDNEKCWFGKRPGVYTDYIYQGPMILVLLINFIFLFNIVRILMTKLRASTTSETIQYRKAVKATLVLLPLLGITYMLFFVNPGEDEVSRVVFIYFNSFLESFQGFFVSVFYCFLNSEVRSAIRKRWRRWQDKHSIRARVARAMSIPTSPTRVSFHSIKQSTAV
Summary of the method: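 Frozen rat frontal cortex homogenate (25 μg/well) in 50 mM HEPES pH 7.0 with 10 mM MgCl₂, 2 mM EGTA, protease inhibitors, 0.005% Triton X-100, bacitracin and 0.1% ovalbumin. Bound ligand collected by filtration on PEI-treated filters and gamma counted. Nonspecific binding defined with 1 μM DMP696.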

SMILES	IC50 [nM]
CCCC(CCC)n1c(CC)nc2c1C(=O)N(C)C(C)N2c1ccc(Cl)cc1Cl (stereo not drawn)	383
CCCC(CCC)n1c(CC)nc2c1C(=O)N(C)CN2c1ccc(Cl)cc1	173
CCc1nc2c(n1C(CC)C(C)C)C(=O)N(C)CN2c1ccc(Cl)cc1Cl (stereo not drawn)	51
CCc1nc2c(n1C(CC)C1CC1)C(=O)N(C)CN2c1ccc(OC)cc1Cl (stereo not drawn)	113
CCc1nc2c(n1Cc1ccccc1C)C(=O)N(C)CN2c1ccc(Cl)cc1Cl	458
CCc1nc2c(n1C(C)C1CCC1)C(=O)N(C)CN2c1ccc(Cl)cc1Cl (stereo not drawn)	26
CCc1nc2c(n1C(CC)C1CC1)C(=O)N(C)CN2c1ccc(Cl)cc1Cl (stereo not drawn)	14
CCCC(CCC)n1c(CC)nc2c1C(=O)N(C)C(CC)N2c1ccc(Cl)cc1Cl (stereo not drawn)	626
CCCC(CCC)n1c(CC)nc2c1C(=O)N(C)CN2c1c(C)cc(C)cc1C	22
CCCC(CCC)n1c(CC)nc2c1c(=O)n(C)c(=O)n2-c1ccc(Cl)cc1Cl	75
CCc1nc2c(n1Cc1ccc(OC)cc1)C(=O)N(C)CN2c1ccc(Cl)cc1Cl	456
CCCC(CCC)n1c(CC)nc2c1C(=O)N(C)CN2c1ccc(C(C)C)cc1Cl	50
CCCC(CCC)n1c(CC)nc2c1C(=O)N(C)CN2c1ccc(Cl)cc1Cl	5.4
CCc1nc2c(n1C(CC)C(C)C)C(=O)N(C)CN2c1ccc(C(C)C)cc1Cl (stereo not drawn)	555
CCc1nc2c(n1Cc1ccc(-c3ccccc3)cc1)C(=O)N(C)CN2c1ccc(Cl)cc1Cl	324
CCCC(CCC)n1c(CC)nc2c1C(=O)N(C)CN2c1ccc(OC)cc1Cl	27
CCc1nc2c(n1Cc1ccccc1C)C(=O)N(C)CN2c1ccc(OC)cc1Cl	875
CCCC(C1CC1)n1c(CC)nc2c1C(=O)N(C)CN2c1ccc(Cl)cc1Cl (stereo not drawn)	10
CCc1nc2c(n1C(C)C1CC1)C(=O)N(C)CN2c1ccc(Cl)cc1Cl (stereo not drawn)	55
CCc1nc2c(n1C(CC)CC)C(=O)N(C)CN2c1ccc(Cl)cc1Cl	112
CCCC(COC)n1c(CC)nc2c1C(=O)N(C)CN2c1ccc(Cl)cc1Cl (stereo not drawn)	43
CCCC(C)n1c(CC)nc2c1C(=O)N(C)CN2c1ccc(Cl)cc1Cl (stereo not drawn)	52
CCCCC(CC)n1c(CC)nc2c1C(=O)N(C)CN2c1ccc(Cl)cc1Cl (stereo not drawn)	18
CCc1nc2c(n1COCc1ccccc1)C(=O)N(C)CN2c1ccc(Cl)cc1Cl	860
CCc1nc2c(n1C(C1CC1)C1CC1)C(=O)N(C)CN2c1ccc(Cl)cc1Cl	6
CCCC(CCC)n1cnc2c1C(=O)N(C)CN2c1ccc(Cl)cc1Cl	898

test system: not listed separately; assay: Inhibition of CRF-stimulated cAMP production in human Y-79 retinoblastoma cells; format: functional, cell-based; conditions: Y79
Summary of the method: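 Human Y-79 retinoblastoma cells, 20 000/well in HBSS with 2 mM CaCl₂, 5 mM MgCl₂, 20 mM HEPES and 1 mM IBMX. Antagonist (typically 0.01–10 000 nM) preincubated 30 min at 37 °C, then 1 nM CRF added for 30 min at 37 °C. cAMP read by HTRF against a cAMP standard curve. Percent inhibition of CRF-induced cAMP determined in triplicate; basal cAMP without CRF also measured.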

SMILES	IC50 [nM]
CCCC(CCC)n1c(CC)nc2c1C(=O)N(C)CN2c1ccc(Cl)cc1Cl	24.2
CCc1nc2c(n1C(C1CC1)C1CC1)C(=O)N(C)CN2c1ccc(Cl)cc1Cl	14.4
